Molecules are shown by their SMILES. The source made the active and inactive calls. No cut-off for these calls is given here. Some results are limits rather than exact numbers.

The values below come from ChEMBL document CHEMBL3785082, “(±)-Homocrepidine A, a Pair of Anti-inflammatory Enantiomeric Octahydroindolizine Alkaloid Dimers from Dendrobium crepidatum” (J Nat Prod, 2016).

The subject of data set [1] is RAW264.7. As to the kind of experiment: Antiinflammatory activity in mouse RAW264.7 cells assessed as inhibition of LPS-induced iNOS overexpression at 5 uM after 24 hrs by Western blot analysis. It counts as functional, cell-based. In outline:
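RAW 264.7 cells pretreated with 5 μg/mL LPS or solvent, then exposed to 5 μM compound for 24 h. Lysed in cold buffer with 1% PMSF; protein by Bradford, 25 μg run on SDS-PAGE, blotted to nitrocellulose, blocked in 5% milk/TBS-Tween 60 min. Anti-iNOS overnight at 4 °C, HRP secondary 1 h, ECL on film; densitometry normalized to β-actin. Mean ± SD, n = 3–5.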

In data set [2] the test system is RAW264.7. The data set is described as follows: Antiinflammatory activity in mouse RAW264.7 cells assessed as inhibition of LPS-induced NO production preincubated for 1 hr followed by LPS stimulation measured after 20 hrs by Griess assay. In kind it is functional, cell-based. An outline of the steps:
(§1)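 RAW 264.7 cells in DMEM with 10% FBS, penicillin/streptomycin, 2 mM L-glutamine and 1 mM nonessential amino acids, seeded at 4 × 10^5 cells/well, settled 4 h at 37 °C, 5% CO2. Compounds in 0.1% DMSO (final 0.1–100 μM) added 1 h before LPS (5 μg/mL solution). After a further 20 h, supernatant mixed 1:1 with Griess reagent for 5 min, A540 read. At least triplicate; indomethacin as reference.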
In general terms: Nitrite, measured by Griess reagent, commonly stands in for NO production.

Data set [3] can be described thus: Inhibition of L-rhamnosidase (unknown origin).
The test system of data set [4] is RAW264.7. The data set is described as follows: Antiinflammatory activity in mouse RAW264.7 cells assessed as inhibition of LPS-induced NO production at 100 uM preincubated for 1 hr followed by LPS stimulation measured after 20 hrs by Griess assay. In kind it is functional, cell-based. In outline:
as §1

Data set [5] is described as follows: Cytotoxicity against mouse RAW264.7 cells assessed as inhibition of cell viability at 100 uM by MTT assay. It counts as cell-based. The settings on record: read-out: INH. An outline of the steps:
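Same RAW 264.7 culture and plating as the nitrite assay: compounds in 0.1% DMSO added 1 h before LPS (5 μg/mL solution), then 20 h incubation. Viability read by standard MTT assay. At least triplicate.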
(Formazan colour is commonly taken as a measure of viable cells.)

As usually defined, the IC50 is the concentration needed to halve the response being measured. Take `C[C@H]1C[C@H]2CCCN2[C@@H](CC(=O)C[C@@H]2N3CCC[C@@H]3C[C@H](C)[C@@]2(O)c2ccccc2)[C@]1(O)c1ccccc1`: the inhibition result with RAW264.7 [1] is “Active”. Also, in the data set on RAW264.7 [2], the IC50 worked out at 3.6 µM.

One may read the Ki as the equilibrium dissociation constant of an inhibitor or competing ligand from its target. The low end stands for higher affinity, the high end for lower affinity. `O[C@@H]1[C@@H]2[C@@H](O)CCCN2C[C@@H]1O` came in with a Ki in data set [3] of 0.45 µM.

For `CC(=O)[C@H]1[C@@H]2CC[C@H]3C[C@@H](C)[C@](O)(c4ccccc4)[C@H](C[C@@]1(C)O)N32`, in the data set on RAW264.7 [4], the inhibition entry is “inactive”. The cytotoxicity at 100 µM in data set [5] was under 10%.

In the case of `CC1CC2CCCN2C(CC(=O)CC2N3CCCC3CC(C)C2(O)c2ccccc2)C1(O)c1ccccc1` (racemic), in the data set on RAW264.7 [1], the inhibition result was “inactive”. Moreover, the IC50 in the data set with RAW264.7 [2] was 14.7 µM. For the same compound, in data set [5], the cytotoxicity at 100 µM was under 10%.

`CC(=O)CCCC[C@H]1C[C@@H](C)[C@@](O)(c2ccccc2)CN1`: the concentration for half-maximal inhibition (IC50) in the data set with RAW264.7 [2] came to 27.6 µM. Besides, the cytotoxicity at 100 µM in data set [5] was under 10%.

`C[C@@H]1C[C@@H]2CCCN2[C@H](CC(=O)C[C@H]2N3CCC[C@H]3C[C@@H](C)[C@]2(O)c2ccccc2)[C@@]1(O)c1ccccc1`: in the data set with RAW264.7 [1], the inhibition result is “inactive”. In addition, the IC50 in the data set on RAW264.7 [2] was 22.8 µM.
